In the library only some 3.8% were active in any assay of this set; here they are far more common.
KCNQ1 block: blocks the human KCNQ1 potassium channel; CHO-K1 KCNQ1, FluxOR thallium flux fluorescence; active compounds read high; AID 2642; actives 1.3% (n = 310,000); B-score at 10 µM; P51787;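 active = compounds whose thallium flux B-score, printed positive for inhibition, exceeds three library SD while starting fluorescence stays within three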;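 note: channel opened by potassium depolarization with thallium stimulus after 20 min compound exposure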
hERG rescue: hERG (human) protection from proarrhythmic block. activation (rescue from dofetilide block), less the hit threshold, % at 10 µM. actives 0.51% (n = 310,000). Q12809. CHO-hERG, FluxOR thallium flux, dofetilide IC70 present;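 active = activation above the mean of controls blocked by dofetilide plus 5 SD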;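 note: thallium influx through hERG after potassium depolarization seen as dye fluorescence rise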
KCNK3 inh: human KCNK3 channel inhibition, primary screen; O14649; CHO-KCNK3 thallium flux, FluxOR fluorescence; active compounds read low; B-score at 10 µM; actives 0.84% (n = 340,000);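 active = B-score under library mean minus 4 SD, starting fluorescence ratio at most library mean plus 5 SD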;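 note: more negative B-score means stronger inhibition of thallium flux through KCNK3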
KCNK9 block: human KCNK9 channel inhibition; B-score at 10 µM; Q9NPC2; AID 488922; actives 1.2% (n = 310,000); HEK293 KCNK9, FluxOR thallium flux fluorescence; active compounds read low;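 active = ratio B-score over 3 SD below the library mean, with starting fluorescence within 5 SD of its mean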;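 note: negative B-score means less thallium flux so channel inhibition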
Target sequence (Q9NPC2 whole entry, looked up): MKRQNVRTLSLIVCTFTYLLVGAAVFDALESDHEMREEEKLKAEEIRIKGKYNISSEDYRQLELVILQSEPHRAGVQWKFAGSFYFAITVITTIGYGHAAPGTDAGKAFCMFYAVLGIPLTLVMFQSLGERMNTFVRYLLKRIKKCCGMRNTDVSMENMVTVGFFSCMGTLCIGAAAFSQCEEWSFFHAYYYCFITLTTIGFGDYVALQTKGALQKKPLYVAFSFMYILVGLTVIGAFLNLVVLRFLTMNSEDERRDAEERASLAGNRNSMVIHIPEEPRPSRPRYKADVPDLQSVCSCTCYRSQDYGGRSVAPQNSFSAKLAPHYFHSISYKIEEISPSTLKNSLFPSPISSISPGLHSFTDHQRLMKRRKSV
KCNQ1 act: human KCNQ1 channel potentiation or activation; B-score at 10 µM; CHO-K1 KCNQ1, thallium flux FluxOR fluorescence; active compounds read high; P51787; actives 0.35% (n = 310,000);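 active = fluorescence ratio B-score, a plate-corrected score, at least three library SD, with initial intensity B-score within 5 SD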
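assay system = CHO-K1 cells stably expressing KCNQ1 | medium = assay buffer, equal DMSO in all wells | timing = 37 °C overnight plating, 90-min dark dye load, 20-min compound pretreatment | measured by = kinetic FluxOR thallium fluorescence, 10-s 1-Hz baseline, 110-s post-stimulus read | measure = fluorescence change relative to baseline, converted to B score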
Kir21 inh: blocks the mouse Kir2.1 inward-rectifier potassium channel; P35561; HEK293-Kir2.1, FluxOR thallium flux fluorescence; active compounds read low; B-score at 10 µM; actives 0.85% (n = 310,000); AID 1672;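 active = fluorescence ratio B-score at or below minus 3 SD of library scores, with starting-brightness B-score within 2 SD, cut at about -4.2 in these data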;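 note: channel flux triggered by added potassium and thallium sulfate stimulus; B-score of peak minus minimum fluorescence over baseline after thallium stimulus; more negative B-score means stronger Kir2.1 block with less thallium influx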
A number is an active result; – = inactive; · = not tested or not shown.

SMILES	KCNQ1 block	hERG rescue	KCNK3 inh	KCNK9 block	KCNQ1 act	Kir21 inh
COC(=O)[C@@H](c1ccccc1)N(C)S(=O)(=O)c1cccc(S(=O)(=O)N(C)[C@@H](C(=O)OC)c2ccccc2)c1	–	–	–	-7	–	–
Cc1nc(SCc2cccc(F)c2)c2oc3ccccc3c2n1	–	5.0	–	–	–	–
COc1ccc2c(c1OC)C(=O)N(c1cccc(/C=C/C(=O)O)c1)C2	–	–	–	–	–	–
O=C(N/N=C/c1sc(N2CCOCC2)nc1-c1ccccc1)c1ccccc1O	9	–	–	–	–	–
Cc1ccc(C)c(OCCNc2ccc([N+](=O)[O-])cn2)c1	–	–	–	–	–	–
COCCCNCCCCOc1c(Cl)cc(C)cc1Br	–	–	–	–	–	-6
Cc1c(N=C2N=C(NC(=O)c3ccc(F)cc3)c3ccccc32)c(=O)n(-c2ccccc2)n1C	–	–	–	–	–	–
CCC(C)c1ccc(S(=O)(=O)N2CCN(C(=O)c3ccc(Cl)c(S(=O)(=O)N4CCOCC4)c3)CC2)cc1 (centres undefined)	·	·	-9.6	·	·	·
CNCCCCOc1ccccc1-c1ccccc1	–	–	–	–	–	-6.42
CCN=C1S/C(=C\c2ccc(O)c(OCC)c2)C(=O)N1CC	–	–	–	–	–	-5.7
Cc1cc(Br)c(NC(=O)CCNC(=O)OCc2ccccc2)cc1C	–	–	–	–	–	–
NCCNc1ccc(C(=O)N2c3ccccc3Sc3ccccc32)cc1[N+](=O)[O-]	8	–	–	–	–	-4.9
CCN1C(=NCc2cccc(Cl)c2)N[C@@H](c2cccc(F)c2)C(C(=O)OC)=C1C	–	–	–	–	–	-4.5
Cc1c(C(=O)NCC2CCCO2)oc2ccc(S(=O)(=O)N3CCCC3)cc12 (centres undefined)	–	–	–	–	–	–
O=C(CSc1nc2nn(-c3ccccc3)c(=O)c-2c2n1CCCCC2)c1ccc(O)c(O)c1	·	·	–	·	·	·
COc1ccc(C(=O)N/C(=C\c2cccc3ccccc23)C(=O)N2CCN(C)CC2)cc1OC	–	9.7	–	–	–	–
Cc1cccc(C)c1NC(=O)c1sccc1SCC#N	–	–	–	–	–	–
CC(=O)N/C(=C\c1ccccc1)C(=O)OCC(=O)NC1CCS(=O)(=O)C1 (centres undefined)	·	·	–	·	·	·
CCCN(CCC)C(=S)NC(=O)c1ccc(Cl)cc1Cl	–	24.7	–	–	55	–
OC(c1cc(-c2ccc(Cl)cc2)nc2ccccc12)C1CCCCN1 (centres undefined)	–	–	–	–	–	-5.4
CN(C)S(=O)(=O)c1ccc(N2CCCC2)c(C(=O)N2CCN(S(=O)(=O)c3ccc(F)c(F)c3)CC2)c1	·	·	–	·	·	·
COc1ccccc1NC(=O)Cn1cc(C(=O)c2ccco2)c2ccccc21	–	–	–	–	–	–
Cc1c(OCC(=O)NC2CC(C)(C)NC(C)(C)C2)ccc2c3c(c(=O)oc12)CCC3	–	–	–	–	–	-4.6
CCCCn1c(NC(=O)c2ccc(F)cc2)c(C#N)c2nc3ccccc3nc21	6	–	·	–	–	–
O=C(Nc1ccc(Cl)c(Cl)c1)c1ccc(Cl)c(Cl)c1	7	–	–	–	–	–
SMILES	KCNQ1 block	hERG rescue	KCNK3 inh	KCNK9 block	KCNQ1 act	Kir21 inh
CCc1c(C)sc(NC(=O)CN2CCN(C(=O)c3ccco3)CC2)c1C(=O)OC	–	–	–	–	22	–
CCN(C(=O)c1cc2c(=O)n3cccc(C)c3nc2n1CCCOC)C1CCCCC1	–	–	-11	–	–	–
O=C(CN1CCN(c2cccc(C(F)(F)F)c2)CC1)N(C1CCCC1)C1CCS(=O)(=O)C1 (centres undefined)	·	·	-8.7	·	·	·
Cc1cccc(OCc2n(CC(=O)OC3CC(C)CCC3C(C)C)c3ccccc3[n+]2C)c1 (centres undefined)	9	–	-13	–	–	-13
COc1ccc(NC(=O)c2ccco2)cc1NC(=O)c1ccccc1	–	–	–	–	–	–
O=C(OCc1nnc(-c2ccc(Cl)cc2)o1)c1ccc(O)cc1	–	–	–	–	–	–
CC(C)(C)c1ccc(-c2cc(C(=O)NNC(=O)Nc3ccccc3)c3ccccc3n2)cc1	–	–	-10	–	–	–
COc1ccc(CN(C)C(=O)c2[nH]c(C)c(C(C)=O)c2C)cc1F	–	–	–	–	–	–
FC(F)Sc1ccc(NC(=S)NCC2CCCCC2)cc1	9	–	–	-7.3	–	–
COc1ccc(Nc2c3c(nc4ccccc24)CCCC3)cc1OC	–	–	–	–	–	–
Cc1ccc(S(=O)(=O)NCCC2=CCCCC2)cc1	·	·	–	·	·	·
COc1ccc(S(=O)(=O)N2CCCCCC2)cc1NC(=O)c1ccccc1	–	–	–	–	–	–
O=C(CCCN1C(=O)c2ccccc2C1=O)Oc1ccc(F)cc1	–	–	–	–	–	–
COc1ccc(Cc2nc(C(=O)Nc3ccc(Cl)cc3)cs2)cc1	–	–	-17.9	–	–	–
CN(C)c1ccc(N2C(=O)CSC2=S)cc1	–	6.8	–	–	–	–
CC(=O)C(Cc1ccccc1)NC(=O)CN(C)Cc1ccccc1Cl (centres undefined)	–	–	–	–	–	-4.9
Cc1ccc(-n2ncc3c(NNC(=O)Cc4ccccc4)ncnc32)cc1	–	–	–	–	–	–
CS(=O)(=O)N1CCN(Cc2ccccc2C(F)(F)F)CC1	–	–	–	–	–	–
O=C(Oc1cccc(NC(=O)c2ccco2)c1)c1ccc(Br)c(S(=O)(=O)N2CCCCC2)c1	–	–	–	-7.79	–	–
CCOc1ccc(S(=O)(=O)N2CCN(Cc3ccc4c(c3)OCO4)CC2)cc1OCC	–	–	–	–	–	–
O=C(COC(=O)CN1C(=O)C2CCCCC2C1=O)Nc1cc(F)ccc1F (centres undefined)	·	·	–	·	·	·
Cc1nn(C)c(Sc2ccccn2)c1[N+](=O)[O-]	–	–	–	–	–	–
CC1(CCCN2C(=O)c3ccccc3C2=O)OCCO1	–	–	–	–	–	–
O=C(CSc1nc2ccccc2c(=O)n1CC1CCCO1)Nc1ccccc1 (centres undefined)	–	–	–	–	–	–
O=C(NC1CCCCC1)N1CCC(n2cnc3ccccc32)CC1	–	6.2	–	–	–	–
O=C(O)c1cc(-c2c[nH]c3ccccc23)nc2cc3ccccc3cc12	–	–	–	–	–	–
COC(=O)c1sccc1NC(=O)C1CCCCC1C(=O)O (centres undefined)	–	–	–	–	–	–
O=C(CSc1nnc(NC(=O)C2CC(=O)N(c3ccccc3)C2)s1)NCc1ccco1 (centres undefined)	–	–	–	–	–	–

Assay outcomes (PubChem BioAssay)
